From ChEMBL document CHEMBL2029282, “Synthesis and characterization of 2'-C-Me branched C-nucleosides as HCV polymerase inhibitors” (Bioorg Med Chem Lett, 2012)

How the values were obtained:
Hepatitis C virus [1] = test: Antiviral activity against HCV genotype 1b infected in human HuH7 cells assessed as cytoprotection after 24 hrs; assay type: functional, organism-based, Hepacivirus hominis; details: Huh-7, 24 h
[2] = Cytotoxicity against human HuH7 cells after 24 hrs by MTS assay; assay type: cell-based, Huh-7
Hepatitis C virus [3] = test: Inhibition of HCV genotype 1b NS5B after 90 mins; design: species or system Hepatitis C virus subtype 1b; details: 1.5 h
adenosine deaminase = test: Stability of the compound assessed as compound remaining at 10 uM after 60 mins in presence of bovine adenosine deaminase; assay type: ADME; details: cattle, read-out: Stability
Procedure, shortened: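 Nucleosides (10 µM) were incubated at 37 °C with 0.0125 U/mL bovine adenosine deaminase in 0.01 M potassium phosphate pH 6.0 and sampled over 1 h. Reactions were quenched with ice-cold methanol containing 0.2% formic acid. Nucleoside was quantified by LC with triple-quadrupole MS in positive-ion MRM mode, and percent remaining taken at 60 min. Values are the mean of 2 independent experiments in duplicate.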

[4] = Plasma clearance in beagle dog at 0.5 mg/kg, iv after 24 hrs by LC-MS/MS analysis; assay type: ADME, organism-based, Canis lupus familiaris; design: dose 0.5 mg/kg, route intravenous
Procedure, shortened: (§1)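 Groups of 3 non-naive male beagle dogs received one dose as a solution in 5/5/5/85 ethanol/[…]/polyethylene glycol/50 mM aqueous citrate buffer (pH 3.3). Dosing was either 0.5 mg/kg by IV infusion or 1 mg/kg orally. EDTA-K3 plasma was sampled over 24 h, precipitated with acetonitrile (60% final), dried, reconstituted in 20% acetonitrile, and analysed by LC/MS/MS in positive-ion MRM mode.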

[5] = Volume of distribution in beagle dog at 0.5 mg/kg, iv after 24 hrs by LC-MS/MS analysis; assay type: ADME, organism-based, Canis lupus familiaris; design: dose 0.5 mg/kg, route intravenous; details: in vivo; procedure, shortened: as §1
[6] = Elimination half life in beagle dog plasma at 0.5 mg/kg, iv after 24 hrs by LC-MS/MS analysis; assay type: ADME, organism-based, Canis lupus familiaris; design: dose 0.5 mg/kg, route intravenous; procedure, shortened: as §1
[7] = Oral bioavailability in beagle dog at 1 mg/kg; assay type: ADME, organism-based, Canis lupus familiaris; details: in vivo; procedure, shortened: as §1
Hepatocyte = test: Prodrug activation in primary human hepatocytes assessed as compound triphosphate form at 10 uM after 1 hr; assay type: cell-based
Procedure, shortened: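 Primary human hepatocytes from two donors were grown confluent (0.88×10^6 cells/well) in Williams E medium with supplement. Cells were exposed to compound (10 µM) for 1 h, then drug-free medium for 23 h, and sampled during and after exposure. Cells were extracted in 70% methanol, dried, and resuspended in 1 mM ammonium phosphate pH 8.5. Triphosphate was quantified by LC/MS/MS. Two independent experiments were run in duplicate.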

Syrian golden hamster [8] = test: Prodrug activation in Golden Syrian hamster liver assessed as compound triphosphate form at 10 mg/kg, po […]; assay type: organism-based, Mesocricetus auratus; design: dose 10 mg/kg, route oral; details: in vivo
Procedure, shortened: (§2)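 Groups of 12 Golden Syrian hamsters or Sprague–Dawley rats were dosed orally with nucleoside in water. Doses were 20 or 10 mg/kg in hamsters and 2 or 5 mg/kg in rats. Livers were harvested under isoflurane at 1, 4, 8 and 12 h and snap-frozen. Homogenate supernatant was dried, reconstituted in 1 mM ammonium phosphate pH 7.0, and triphosphate measured by LC/MS/MS, with endogenous ATP checked for stability. Values are mean±SD from 3 livers per time point.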

Rattus norvegicus [9] = test: Prodrug activation in Sprague-Dawley rat liver assessed as compound triphosphate form at 5 mg/kg, po after […]; assay type: organism-based; design: dose 5 mg/kg, route oral; details: in vivo; procedure, shortened: as §2
[10] = Oral bioavailability in Sprague-Dawley rat; assay type: ADME, organism-based; details: in vivo
Huh-7 = test: Prodrug activation in human HuH7 cells assessed as compound triphosphate form at 10 uM after 24 hrs; details: huh-7, 24 h
Syrian golden hamster [11] = test: Prodrug activation in Golden Syrian hamster liver assessed as compound triphosphate form at 20 mg/kg, po after 4 to 24 hrs; assay type: organism-based, Mesocricetus auratus; design: dose 20 mg/kg, route oral; details: in vivo
Rattus norvegicus [12] = test: Prodrug activation in Sprague-Dawley rat liver assessed as compound triphosphate form at 2 mg/kg, po after 4 to 24 hrs; assay type: organism-based; design: dose 2 mg/kg, route oral; details: in vivo
[13] = Plasma clearance in rat; assay type: ADME, organism-based

| SMILES | EC50 (Hepatitis C virus [1]) [µM] | IC50 (Hepatitis C virus [3]) [µM] | remaining at 1 h, 10 µM (adenosine deaminase) [%] | CC50 at 24 h [2] [µM] | other results |
| --- | --- | --- | --- | --- | --- |
| C[C@@]1(O)[C@H](O)[C@@H](CO)O[C@H]1c1c[nH]c(N)nc1=O | > 89 | 13.4 |  | > 89 |  |
| C[C@@]1(O)[C@H](O)[C@@H](CO)O[C@H]1n1ccc(N)nc1=O | 4.07 | 0.73 |  | > 89 |  |
| C[C@@]1(O)[C@H](O)[C@@H](CO)O[C@H]1c1ccc2c(N)ncnn12 | 1.98 | 0.31 | 100 | 85 | clearance [4]: 6.67 mL/min/kg; Vd [5]: 1.66 L/kg; half-life [6]: > 7 h; bioavailability [7]: 70%; Drug metabolism (Hepatocyte): Active; Drug metabolism (Syrian golden hamster [8]): Active; Drug metabolism (Rattus norvegicus [9]): Active; bioavailability [10]: 50%; Drug metabolism (Huh-7): Not Active |
| C[C@@]1(O)[C@H](O)[C@@H](CO)O[C@H]1n1cnc2c(=O)[nH]c(N)nc21 [2'-B-METHYL-GUANOSINE] | 3.25 | 0.25 |  | > 89 |  |
| CC(C)(C)C(=O)SCCOP(=O)(OCCSC(=O)C(C)(C)C)OC[C@H]1O[C@@H](n2cnc3c(=O)[nH]c(N)nc32)[C@](C)(O)[C@@H]1O | 0.05 |  |  |  |  |
| C[C@@]1(O)[C@H](O)[C@@H](CO)O[C@H]1n1ccc2c(N)ncnc21 [BETA-2'-C-METHYL-7-DEAZA-ADENOSINE] | 0.08 | 0.3 | 98 | > 89 | Drug metabolism (Syrian golden hamster [11]): Active; Drug metabolism (Rattus norvegicus [12]): Active |
| C[C@@]1(O)[C@H](O)[C@@H](CO)O[C@H]1n1ccc(=O)[nH]c1=O | 15.2 | 1.32 |  | > 89 |  |
| C[C@@]1(O)[C@H](O)[C@@H](CO)O[C@H]1n1cnc2c(N)ncnc21 | 0.35 | 6.83 | 94 | 66 | clearance [13]: > 200 mL/min/kg |

Second part, led by results:

| EC50 (Hepatitis C virus [1]) [µM] | IC50 (Hepatitis C virus [3]) [µM] | remaining at 1 h, 10 µM (adenosine deaminase) [%] | SMILES | CC50 at 24 h [2] [µM] | other results |
| --- | --- | --- | --- | --- | --- |
| > 89 | 13.4 |  | C[C@@]1(O)[C@H](O)[C@@H](CO)O[C@H]1c1c[nH]c(=O)[nH]c1=O | > 89 |  |
| > 89 | 0.19 |  | C[C@@]1(O)[C@H](O)[C@@H](CO)O[C@H]1c1cnc2c(=O)[nH]c(N)nn12 | > 89 |  |
| 1.28 | 2.1 | 55 | C[C@@]1(O)[C@H](O)[C@@H](CO)O[C@H]1c1cnc2c(N)ncnn12 | > 89 |  |
| 9.54 |  |  | CC(C)(C)C(=O)SCCOP(=O)(OCCSC(=O)C(C)(C)C)OC[C@H]1O[C@@H](c2cnc3c(=O)[nH]c(N)nn23)[C@](C)(O)[C@@H]1O |  |  |
